According to ChEMBL document CHEMBL3351542, “Nonpeptide small molecule agonist and antagonist original leads for neuropeptide FF1 and FF2 receptors” (J Med Chem, 2014):
Active and inactive are the calls of the source. The calls are words filed in the database; no cut-off is given here. Square brackets hold non-standard residues; d marks the D form. Peptide text beside a SMILES is read from it. NMeF = CN[C@@H](Cc1ccccc1)C(=O)O

Key:
[1] = molecular target: T1, Neuropeptide FF receptor 2 (Homo sapiens, UniProt Q9Y5X5); experiment: Displacement of [3H]EYF from human NPFF2 receptor expressed in CHO cells after 1 hr by liquid scintillation counting analysis; type: cell-based
T1 sequence (Q9Y5X5 whole entry): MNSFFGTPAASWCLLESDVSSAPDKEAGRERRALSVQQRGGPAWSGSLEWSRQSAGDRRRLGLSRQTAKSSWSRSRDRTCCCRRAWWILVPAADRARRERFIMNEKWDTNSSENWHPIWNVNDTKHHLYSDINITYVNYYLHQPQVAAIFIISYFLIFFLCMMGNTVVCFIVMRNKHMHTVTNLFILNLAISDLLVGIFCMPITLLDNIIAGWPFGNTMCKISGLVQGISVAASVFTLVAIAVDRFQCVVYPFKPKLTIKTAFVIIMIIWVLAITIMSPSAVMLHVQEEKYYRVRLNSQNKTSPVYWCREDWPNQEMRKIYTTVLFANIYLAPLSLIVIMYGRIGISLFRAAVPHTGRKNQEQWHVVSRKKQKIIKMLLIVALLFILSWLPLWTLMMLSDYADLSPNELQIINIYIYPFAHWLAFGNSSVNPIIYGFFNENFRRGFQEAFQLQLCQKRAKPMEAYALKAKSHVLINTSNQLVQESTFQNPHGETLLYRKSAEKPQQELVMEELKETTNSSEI

Homo sapiens [2] = organism: Homo sapiens; experiment: Selectivity ratio of Ki for human NPFF2 receptor to Ki for human NPFF1 receptor
[3] = molecular target: T2, Neuropeptide FF receptor 1 (Homo sapiens, UniProt Q9GZQ6); experiment: Displacement of [3H]NPVF from human NPFF1 receptor expressed in CHO cells after 1 hr by liquid scintillation counting analysis; type: cell-based
T2 sequence (Q9GZQ6 whole entry): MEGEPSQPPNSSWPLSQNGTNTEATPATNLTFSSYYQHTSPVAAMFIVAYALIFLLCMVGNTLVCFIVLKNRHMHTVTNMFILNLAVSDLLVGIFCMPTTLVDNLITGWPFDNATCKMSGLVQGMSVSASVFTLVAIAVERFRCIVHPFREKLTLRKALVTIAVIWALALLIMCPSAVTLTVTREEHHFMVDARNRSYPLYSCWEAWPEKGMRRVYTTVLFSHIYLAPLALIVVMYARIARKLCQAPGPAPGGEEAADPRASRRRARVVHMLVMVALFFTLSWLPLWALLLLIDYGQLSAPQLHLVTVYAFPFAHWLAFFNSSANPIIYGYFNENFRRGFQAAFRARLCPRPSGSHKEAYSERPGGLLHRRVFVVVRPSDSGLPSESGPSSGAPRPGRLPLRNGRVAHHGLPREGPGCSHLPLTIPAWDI

[4] = molecular target: T1, Neuropeptide FF receptor 2; experiment: Agonist activity at human NPFF2 receptor expressed in CHO cells at 10 uM after 60 mins by [35S-GTPgammaS] binding assay relative to control; type: functional, cell-based
Outline: (§1)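 CHO cell membranes stably expressing hNPFF1-R (1.5 μg protein) or hNPFF2-R (0.7 μg). 60 min at 30 °C in 20 mM HEPES pH 7.4, 20 mM NaCl, 3 mM MgCl2, 0.1% BSA, saponin, GDP 0.1 μM (NPFF1) or 1 μM (NPFF2), 0.066 nM [35S]GTPγS; filtration, scintillation counting. Compound at 10 μM; % stimulation over basal, compared with 1DMe 10 μM. Two–four experiments in duplicate.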

[5] = molecular target: T1, Neuropeptide FF receptor 2; experiment: Displacement of [125I]EYF from human NPFF2 receptor expressed in CHO cells after 1 hr by liquid scintillation counting analysis; type: cell-based
Outline: (§2)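 Competition binding on CHO membranes stably expressing hNPFF1-R ([125I]YVP) or hNPFF2-R ([125I]EYF). Ki reported as mean ± SEM of two to four experiments in duplicate.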

[6] = molecular target: T2, Neuropeptide FF receptor 1; experiment: Displacement of [125I]YVP from human NPFF1 receptor expressed in CHO cells after 1 hr by liquid scintillation counting analysis; type: cell-based; outline: as §2
[7] = molecular target: T2, Neuropeptide FF receptor 1; experiment: Agonist activity at human NPFF1 receptor expressed in CHO cells at 10 uM after 60 mins by [35S-GTPgammaS] binding assay relative to control; type: functional, cell-based; outline: as §1
Homo sapiens [8] = organism: Homo sapiens; experiment: Selectivity for human NPFF2 receptor over human NPFF1 receptor
Homo sapiens [9] = organism: Homo sapiens; experiment: Selectivity ratio of Ki for human NPFF1 receptor to Ki for human NPFF2 receptor
[10] = molecular target: T2, Neuropeptide FF receptor 1; experiment: Antagonist activity at human NPFF1 receptor expressed in CHO cells assessed as reversal of NPVF-induced inhibition of intracellular cAMP accumulation after 10 mins by liquid scintillation counting analysis relative to control; type: functional, cell-based
[11] = molecular target: T2, Neuropeptide FF receptor 1; experiment: Agonist activity at human NPFF1 receptor expressed in CHO cells assessed as inhibition of forskolin-induced intracellular cAMP accumulation by liquid scintillation counting analysis; type: functional, cell-based
Outline: (§3)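 Stably transfected CHO cells (200000) seeded overnight, labelled 1 h at 37 °C with [3H]adenine plus 0.1 μM adenine, rinsed in HEPES-Krebs-Ringer pH 7.4. Compound alone added with forskolin (20 μM in the added solution), IBMX and Ro-20 1724; 10 min at 37 °C, stopped with HCl. [3H]cAMP isolated on acid alumina columns, scintillation counted. Duplicates, two to four experiments.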

[12] = molecular target: T1, Neuropeptide FF receptor 2; experiment: Agonist activity at human NPFF2 receptor expressed in CHO cells assessed as inhibition of forskolin-induced intracellular cAMP accumulation up to 1 uM by liquid scintillation counting analysis; type: functional, cell-based; outline: as §3
[13] = molecular target: T1, Neuropeptide FF receptor 2; experiment: Partial agonist activity at human NPFF2 receptor expressed in CHO cells assessed as inhibition of forskolin-induced intracellular cAMP accumulation at >1 uM by liquid scintillation counting analysis; type: functional, cell-based; outline: as §3
[14] = molecular target: T1, Neuropeptide FF receptor 2; experiment: Antagonist activity at human NPFF2 receptor expressed in CHO cells assessed as inhibition of forskolin-induced intracellular cAMP accumulation at 10 to 30 uM after 10 mins by liquid scintillation counting analysis relative to control; type: functional, cell-based
Outline: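 At hNPFF2 CHO cells, compound alone tested at 10 and 30 μM in the forskolin-stimulated [3H]cAMP accumulation assay (10 min, 37 °C, IBMX and Ro-20 1724 present, alumina column isolation). Read-out is % inhibition of cAMP accumulation.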

[15] = molecular target: T2, Neuropeptide FF receptor 1; experiment: Agonist activity at human NPFF1 receptor expressed in CHO cells assessed as inhibition of forskolin-induced intracellular cAMP accumulation up to 1 uM by liquid scintillation counting analysis; type: functional, cell-based; outline: as §3
[16] = molecular target: T1, Neuropeptide FF receptor 2; experiment: Antagonist activity at human NPFF2 receptor expressed in CHO cells assessed as reversal of 1DMe-induced inhibition of intracellular cAMP accumulation at 10 to 30 uM after 10 mins by liquid scintillation counting analysis relative to control; type: functional, cell-based
[17] = molecular target: T2, Neuropeptide FF receptor 1; experiment: Partial agonist activity at human NPFF1 receptor expressed in CHO cells assessed as inhibition of forskolin-induced intracellular cAMP accumulation at >1 uM by liquid scintillation counting analysis; type: functional, cell-based; outline: as §3
[18] = molecular target: T1, Neuropeptide FF receptor 2; experiment: Agonist activity at human NPFF2 receptor expressed in CHO cells assessed as inhibition of forskolin-induced intracellular cAMP accumulation by liquid scintillation counting analysis; type: functional, cell-based
[19] = molecular target: T1, Neuropeptide FF receptor 2; experiment: Antagonist activity at human NPFF2 receptor expressed in CHO cells assessed as reversal of 1DMe-induced inhibition of intracellular cAMP accumulation after 10 mins by liquid scintillation counting analysis relative to control; type: functional, cell-based

## COc1cccc(NC2(CNC(=O)CNC(=N)N)CCN(Cc3ccccc3)CC2)c1
[1]
  Ki: 0.884 µM
Homo sapiens [2]
  Ratio Ki: 4.4
[3]
  Ki: 0.201 µM

## N=C(N)NCCC[C@H](N)C(=O)NCC1(Nc2ccccc2)CCN(Cc2ccccc2)CC1
[4]
  Emax: 184%
[5]
  Ki: 1.05 µM
[6]
  Ki: 0.487 µM
[7]
  Emax: 36%

## N=C(N)NCCC(=O)NCC1(Nc2ccccc2)CCN(Cc2ccccc2)CC1
[1]
  Ki: 2.91 µM
Homo sapiens [2]
  Ratio Ki: 6
[3]
  Ki: 0.441 µM

## H-AGEGLSSPFWSLAAPQRF-NH2
Homo sapiens [8]
  Selectivity ratio: 10.1

## N=C(N)NCCC[C@H](N)C(=O)NCC1(Nc2ccccc2)CCN(Cc2ccc3ccccc3c2)CC1
Homo sapiens [9]
  Ratio Ki: 1.6
[5]
  Ki: 0.304 µM
[6]
  Ki: 0.479 µM

## CC(C)C[C@H](NC(=O)[C@H](N)Cc1ccc(O)cc1)C(=O)N(C)[C@@H](Cc1ccccc1)C(=O)N[C@@H](CCC(N)=O)C(=O)N1CCC[C@H]1C(=O)N[C@@H](CCC(N)=O)C(=O)N[C@@H](CCCNC(=N)N)C(=O)N[C@@H](Cc1ccccc1)C(N)=O (H-[dY]L[NMeF]QPQRF-NH2)
[6]; cho
  Ki: 0.004 µM

## N=C(N)NCC(=O)NCC1(CCc2ccccc2)CCN(Cc2ccccc2)CC1
[1]
  Ki: 0.465 µM
Homo sapiens [2]
  Ratio Ki: 3
[3]
  Ki: 0.151 µM

## N=C(N)NCC(=O)NCC1(c2ccccc2)CCN(Cc2ccccc2)CC1
[1]
  Ki: 3.5 µM
Homo sapiens [2]
  Ratio Ki: 6.9
[3]
  Ki: 0.511 µM

## N=C(N)NCC(=O)NCC1(Nc2ccccc2)CCN(CC2CCCCC2)CC1
Homo sapiens [9]
  Ratio Ki: 5.5
[1]
  Ki: 0.298 µM
[3]
  Ki: 1.64 µM

## N=C(N)NCC(=O)NCC1(Nc2ccccc2)CCN(Cc2ccc3ccccc3c2)CC1
[1]
  Ki: 0.504 µM
Homo sapiens [2]
  Ratio Ki: 3.6
[3]
  Ki: 0.141 µM

## N=C(N)NCC1(Nc2ccccc2)CCN(CCc2ccccc2)CC1
[5]
  Ki: 2.77 µM
[6]
  Ki: 2.96 µM

## N=C(N)NCCNC(=O)C1(Nc2ccccc2)CCN(Cc2ccccc2)CC1
[1]
  Ki: 1.43 µM
[3]
  Ki: 0.081 µM
[10]
  Activity: Dose-dependent effect
  EC50: 3.52 µM
  Emax: 68%

## N=C(N)NCC(=O)NCC1(Nc2ccccc2)CCN(Cc2cccc3ccccc23)CC1
Homo sapiens [9]
  Ratio Ki: 4.2
[1]
  Ki: 0.129 µM
[3]
  Ki: 0.538 µM

## CN1CCC(CNC(=O)[C@@H](N)CCCNC(=N)N)(Nc2ccccc2)CC1
[5]
  Ki: > 5 µM
[6]
  Ki: > 5 µM

## H-SLNFEELKDWGPKNVIKMSTPAVNKMPHSFANLPLRF-NH2
Homo sapiens [8]
  Selectivity ratio: 1.2

## COc1cc(NC2(CNC(=O)CNC(=N)N)CCN(Cc3ccccc3)CC2)cc(OC)c1
[1]
  Ki: 0.987 µM
[3]
  Ki: 0.114 µM
[11]
  EC50: > 10 µM

## N=C(N)NCC(=O)NCC1(Nc2ccccc2)CCN(CCc2ccccc2)CC1
Homo sapiens [9]
  Ratio Ki: 3.2
[1]
  Ki: 0.33 µM
[3]
  Ki: 1.06 µM

## CC(C)C[C@H](NC(=O)[C@H](Cc1ccccc1)NC(=O)[C@H](C)NC(=O)[C@H](CCC(N)=O)NC(=O)[C@@H](N)CO)C(=O)N[C@@H](Cc1ccccc1)C(=O)N[C@@H](CCC(N)=O)C(=O)N1CCC[C@H]1C(=O)N[C@@H](CCC(N)=O)C(=O)N[C@@H](CCCNC(=N)N)C(=O)N[C@@H](Cc1ccccc1)C(N)=O
Homo sapiens [8]
  Selectivity ratio: 10.7

## N=C(N)NCC(=O)NCC1(Cc2ccc(Cl)c(Cl)c2)CCN(Cc2ccccc2)CC1
Homo sapiens [9]
  Ratio Ki: 5.3
[1]
  Ki: 0.082 µM
[3]
  Ki: 0.432 µM

## N=C(N)NCCC[C@H](N)C(=O)NCC1(Nc2ccccc2)CCN(CCc2ccccc2)CC1
[5]
  Ki: 1.69 µM
[6]
  Ki: 2.91 µM

## N=C(N)NCC(=O)NCC1(Nc2cccc3ccccc23)CCN(Cc2ccccc2)CC1
[1]
  Ki: 0.309 µM
[3]
  Ki: 0.094 µM
[11]
  EC50: > 10 µM

## N=C(N)NCC(=O)NCC1(Cc2ccc3ccccc3c2)CCN(Cc2ccccc2)CC1
Homo sapiens [9]
  Ratio Ki: 1.5
[1]
  Ki: 0.205 µM
[3]
  Ki: 0.316 µM

## N=C(N)NCC1(Nc2ccccc2)CCN(Cc2ccccc2)CC1
[5]
  Ki: 6.62 µM
[6]
  Ki: 1.88 µM

## COC(=O)c1ccc(CN2CCC(CNC(=O)CNC(=N)N)(Nc3ccccc3)CC2)cc1
[1]
  Ki: 1.51 µM
Homo sapiens [2]
  Ratio Ki: 4.5
[3]
  Ki: 0.34 µM

## N=C(N)NCC(=O)NCC1(Nc2ccccc2)CCN(Cc2ccccc2)CC1
[12]
  Activity: Active
[1]
  Ki: 0.405 µM
[13]
  Activity: inactive
[14]
  Emax: 20%
[15]
  Activity: Active
[3]
  Ki: 0.319 µM
[16]
  inhibition: Active
[17]
  Activity: inactive
[10]
  EC50: 22 µM
  Emax: 83%

## N=C(N)NCC(=O)NCC1(Nc2ccc(Cl)c(Cl)c2)CCN(Cc2ccccc2)CC1
[1]
  Ki: 0.409 µM
Homo sapiens [2]
  Ratio Ki: 2.1
[3]
  Ki: 0.191 µM

## N=C(N)NCC(=O)NCC1(Nc2ccccc2)CCN(Cc2ccc(Br)cc2)CC1
[1]
  Ki: 0.454 µM
Homo sapiens [2]
  Ratio Ki: 4
[3]
  Ki: 0.112 µM

## CN1CCC(CNC(=N)N)(Nc2ccccc2)CC1
[5]
  Ki: > 5 µM
[6]
  Ki: > 5 µM

## N=C(N)NCC(=O)NCC1(Cc2ccccc2)CCN(Cc2ccccc2)CC1
[1]
  Ki: 0.084 µM
[3]
  Ki: 0.417 µM
[18]
  EC50: > 1 µM

## N=C(N)NCC(=O)NCC1(Cc2ccc(-c3ccccc3)cc2)CCN(Cc2ccccc2)CC1
[1]
  Ki: 0.91 µM
Homo sapiens [2]
  Ratio Ki: 3
[3]
  Ki: 0.296 µM

## N=C(N)NCC(=O)NCC1(Nc2ccccc2)CCNCC1
[1]
  Ki: 2.76 µM
[3]
  Ki: 15.1 µM

## N=C(N)NCC(=O)NCC1(Cc2cccc3ccccc23)CCN(Cc2ccccc2)CC1
[1]
  Ki: 0.03 µM
[19]
  EC50: 0.645 µM
  Emax: 22%
[3]
  Ki: 0.112 µM
[10]
  Activity: Dose-dependent effect
  EC50: 2.6 µM
  Emax: 56.2%

## N=C(N)NCCC[C@H](N)C(=O)NCC1CCN(Cc2ccccc2)CC1
[5]
  Ki: 7.58 µM
[6]
  Ki: > 5 µM
